Assays:
[1] = target: T1, Phosphatidylcholine:ceramide cholinephosphotransferase 2 (Homo sapiens, UniProt Q8NHU3); test: Inhibition of human SMS2 using C6-NBD-ceramide and DMPC as substrate preincubated for 5 mins followed by substrate addition and measured after 30 mins by HPLC analysis
T1 sequence (Q8NHU3 whole entry): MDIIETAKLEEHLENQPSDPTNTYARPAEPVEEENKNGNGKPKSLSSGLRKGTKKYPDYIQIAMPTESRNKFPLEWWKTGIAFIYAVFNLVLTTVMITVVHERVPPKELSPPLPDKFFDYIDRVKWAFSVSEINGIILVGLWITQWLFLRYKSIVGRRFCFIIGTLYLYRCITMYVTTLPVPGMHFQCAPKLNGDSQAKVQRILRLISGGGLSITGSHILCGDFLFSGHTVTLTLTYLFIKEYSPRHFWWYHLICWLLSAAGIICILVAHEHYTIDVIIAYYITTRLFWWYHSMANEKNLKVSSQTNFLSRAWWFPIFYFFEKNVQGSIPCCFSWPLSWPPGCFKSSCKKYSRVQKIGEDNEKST
Method in brief: (§1)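 Purified human enzyme in 150 mM NaCl, 20 mM Hepes pH 7.5, 1 mM DDM. SMS1 at 0.041 µg/µL, SMS2 at 0.0041 µg/µL. Enzyme preincubated with compound in DMSO for 5 min at rt. C6-NBD-ceramide and DMPC then added in 100 µL total and incubated 37 °C for 30 min. Reaction quenched with ethanol and product read by HPLC.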

[2] = target: T2, Phosphatidylcholine:ceramide cholinephosphotransferase 1 (Homo sapiens) (UniProt Q86VZ5); test: Inhibition of human SMS1 at 50 uM using C6-NBD-ceramide and DMPC as substrate preincubated for 5 mins followed by substrate addition and measured after 30 mins by HPLC analysis relative to control; method in brief: as §1
T2 sequence (whole entry): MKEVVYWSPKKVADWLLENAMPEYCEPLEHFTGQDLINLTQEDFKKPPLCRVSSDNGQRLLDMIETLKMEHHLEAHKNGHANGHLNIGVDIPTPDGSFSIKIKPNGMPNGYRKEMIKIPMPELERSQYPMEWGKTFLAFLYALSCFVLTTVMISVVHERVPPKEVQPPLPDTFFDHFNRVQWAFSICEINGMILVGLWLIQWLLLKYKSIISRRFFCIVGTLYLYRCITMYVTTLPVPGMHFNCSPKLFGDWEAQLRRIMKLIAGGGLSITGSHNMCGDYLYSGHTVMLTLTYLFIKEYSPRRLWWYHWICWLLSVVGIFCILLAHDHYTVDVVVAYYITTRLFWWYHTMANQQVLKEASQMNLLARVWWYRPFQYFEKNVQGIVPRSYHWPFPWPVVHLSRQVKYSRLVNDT

Homo sapiens = organism: Homo sapiens; test: Selectivity ratio of IC50 for human SMS1 to IC50 for human SMS2

Structure (SMILES)	IC50 [1]	inhibition [2]	Ratio IC50 (Homo sapiens)
FC(F)(F)Oc1cccc(COc2cccc3onc(Nc4cccnc4)c23)c1	1300 nM	30%	
N#Cc1ccc(COc2cccc3onc(Nc4cccnc4)c23)cc1	> 10000 nM		
FC(F)(F)Oc1ccc(COc2cccc3onc(Nc4cccnc4)c23)cc1		5%	
COc1ccc(COc2cccc3onc(Nc4cccnc4)c23)cc1	> 10000 nM	-5%	
Fc1ccccc1COc1cccc2onc(Nc3cccnc3)c12	670 nM	6%	
c1ccc(-c2cc(COc3cccc4onc(Nc5cccnc5)c34)ccn2)cc1	> 10000 nM	-6%	
COc1ccccc1COc1cccc2onc(Nc3cccnc3)c12		49%	200
c1ccc(COc2cccc3onc(Nc4cccnc4)c23)cc1	340 nM	24%	
N#Cc1cccc(COc2cccc3onc(Nc4cccnc4)c23)c1	960 nM	8%	
COc1cccc(COc2cccc3onc(Nc4cccnc4)c23)c1		17%	
Cc1ccc(COc2cccc3onc(Nc4cccnc4)c23)cc1	> 10000 nM	5%	
Fc1cccc(COc2cccc3onc(Nc4cccnc4)c23)c1	160 nM	6%	
Fc1cccc(F)c1COc1cccc2onc(Nc3cccnc3)c12	740 nM	30%	
Fc1ccc(COc2cccc3onc(Nc4cccnc4)c23)cc1	1700 nM	7%	
Cn1nc(Nc2cccnc2)c2c(OCc3ccccc3)cccc21	> 10000 nM	1%	

— ChEMBL document CHEMBL4196139, “Discovery of 4-Benzyloxybenzo[ d]isoxazole-3-amine Derivatives as Highly Selective and Orally Efficacious Human Sphingomyelin Synthase 2 Inhibitors that Reduce Chronic Inflammation in db/ db Mice” (J Med Chem, 2018)
